Test results published in ChEMBL document CHEMBL4266041, “Hydroxybiphenylamide GroEL/ES Inhibitors Are Potent Antibacterials against Planktonic and Biofilm Forms of Staphylococcus aureus” (J Med Chem, 2018).

What was measured:
E. coli GroEL/ES [1] = biological target: T1, E. coli GroEL/ES (Escherichia coli, UniProt P0A6F5); assay: Inhibition of Escherichia coli GroEL expressed in Escherichia coli DH5alpha/Escherichia coli GroES expressed in Escherichia coli BL21 (DE3) assessed as reduction in GroEL/GroES-mediated denatured MDH refolding after 20 to 40 mins by spectrometric analysis
T1 sequence (P0A6F5 whole entry, looked up): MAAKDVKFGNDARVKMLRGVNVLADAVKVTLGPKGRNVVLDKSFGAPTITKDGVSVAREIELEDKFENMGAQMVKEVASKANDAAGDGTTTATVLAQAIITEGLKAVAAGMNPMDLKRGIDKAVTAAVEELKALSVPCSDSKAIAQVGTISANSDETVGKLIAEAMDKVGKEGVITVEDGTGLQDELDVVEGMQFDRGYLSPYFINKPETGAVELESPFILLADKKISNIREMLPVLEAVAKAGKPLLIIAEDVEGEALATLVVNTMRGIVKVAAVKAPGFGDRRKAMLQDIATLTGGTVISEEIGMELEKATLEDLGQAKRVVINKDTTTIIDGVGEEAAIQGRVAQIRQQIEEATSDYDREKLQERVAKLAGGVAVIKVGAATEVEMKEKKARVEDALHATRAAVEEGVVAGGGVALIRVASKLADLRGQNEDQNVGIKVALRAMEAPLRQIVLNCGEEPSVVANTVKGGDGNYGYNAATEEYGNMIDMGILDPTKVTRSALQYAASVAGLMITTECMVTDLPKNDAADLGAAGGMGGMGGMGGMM
Method in brief: (§1)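 Uses E. coli GroEL/ES with a denatured MDH or rhodanese reporter. GroEL first forms a binary complex with the denatured reporter. Refolding is started by adding ATP and GroES, then reporter enzyme activity is read. DMSO is the negative control. IC50 values from replicate curves are log-averaged after ROUT outlier screening.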

E. coli GroEL/ES [2] = biological target: T1, E. coli GroEL/ES; assay: Inhibition of Escherichia coli GroEL expressed in Escherichia coli DH5alpha/Escherichia coli GroES expressed in Escherichia coli BL21 (DE3) assessed as reduction in GroEL/GroES-mediated denatured rhodanese refolding after 45 mins by spectrometric analysis; method in brief: as §1
Staphylococcus aureus [3] = assay: Antibacterial activity against Staphylococcus aureus ATCC 25923 after 6 to 8 hrs by bacterial proliferation assay; type: functional, organism-based
[4] = biological target: T2, Thiosulfate sulfurtransferase (Homo sapiens, UniProt Q16762); assay: Inhibition of refolded rhodanese (unknown origin) preincubated with Escherichia coli GroEL/GroES for 60 mins in absence of compound followed by compound addition by spectrometric analysis
T2 sequence (Q16762 whole entry): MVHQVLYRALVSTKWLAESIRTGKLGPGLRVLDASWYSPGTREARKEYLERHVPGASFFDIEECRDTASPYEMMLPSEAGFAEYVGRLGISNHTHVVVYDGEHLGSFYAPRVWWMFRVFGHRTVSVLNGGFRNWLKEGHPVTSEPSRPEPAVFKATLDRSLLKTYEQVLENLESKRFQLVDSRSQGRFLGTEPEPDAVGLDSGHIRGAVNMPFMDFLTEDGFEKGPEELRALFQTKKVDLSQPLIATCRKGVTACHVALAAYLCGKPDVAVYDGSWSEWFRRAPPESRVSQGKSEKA

[5] = Inhibition of refolded MDH (unknown origin) preincubated with Escherichia coli GroEL/GroES for 45 mins in absence of compound followed by compound addition and measured for 20 to 35 mins by spectrometric analysis
Enterococcus faecium = assay: Antibacterial activity against Enterococcus faecium ATCC 19434 after 24 hrs by bacterial proliferation assay; type: functional, organism-based; conditions: ATCC 19434, 24 h
Staphylococcus aureus [6] = assay: Antibacterial activity against methicillin-resistant Staphylococcus aureus ATCC BAA-44 after 6 to 8 hrs by bacterial proliferation assay; type: functional, organism-based
Klebsiella pneumoniae = assay: Antibacterial activity against Klebsiella pneumoniae ATCC 13883 after 6 to 8 hrs by bacterial proliferation assay; type: functional, organism-based
Method in brief: (§2)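 Bacterial growth inhibition in liquid culture. The highest concentration tested was 100 µM. The mean was back-calculated from the average log value. Values above the top concentration were set 0.1 log unit higher.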

Acinetobacter baumannii = assay: Antibacterial activity against Acinetobacter baumannii ATCC 19606 after 24 hrs by bacterial proliferation assay; type: functional, organism-based; conditions: ATCC 19606 = CIP 70.34 = JCM 6841, 24 h; method in brief: as §2
Pseudomonas aeruginosa = assay: Antibacterial activity against Pseudomonas aeruginosa ATCC 10145 after 24 hrs by bacterial proliferation assay; type: functional, organism-based; conditions: ATCC 10145, 24 h; method in brief: as §2
Enterobacter cloacae = assay: Antibacterial activity against Enterobacter cloacae subsp. cloacae ATCC 13047 after 24 hrs by bacterial proliferation assay; type: functional, organism-based; conditions: subsp. cloacae ATCC 13047, 24 h; method in brief: as §2
HSP60/HSP10 = HSP60/HSP10 (Homo sapiens, UniProt P10809); assay: Inhibition of human N-terminal octa-His-tagged HSP60 expressed in Escherichia coli Rosetta(DE3) pLysS/human HSP10 expressed in Escherichia coli Rosetta(DE3) assessed as reduction in HSP60/HSP10-mediated denatured MDH refolding after 40 to 60 mins by spectrometric analysis
Chain of HSP60/HSP10 (P10809 whole entry): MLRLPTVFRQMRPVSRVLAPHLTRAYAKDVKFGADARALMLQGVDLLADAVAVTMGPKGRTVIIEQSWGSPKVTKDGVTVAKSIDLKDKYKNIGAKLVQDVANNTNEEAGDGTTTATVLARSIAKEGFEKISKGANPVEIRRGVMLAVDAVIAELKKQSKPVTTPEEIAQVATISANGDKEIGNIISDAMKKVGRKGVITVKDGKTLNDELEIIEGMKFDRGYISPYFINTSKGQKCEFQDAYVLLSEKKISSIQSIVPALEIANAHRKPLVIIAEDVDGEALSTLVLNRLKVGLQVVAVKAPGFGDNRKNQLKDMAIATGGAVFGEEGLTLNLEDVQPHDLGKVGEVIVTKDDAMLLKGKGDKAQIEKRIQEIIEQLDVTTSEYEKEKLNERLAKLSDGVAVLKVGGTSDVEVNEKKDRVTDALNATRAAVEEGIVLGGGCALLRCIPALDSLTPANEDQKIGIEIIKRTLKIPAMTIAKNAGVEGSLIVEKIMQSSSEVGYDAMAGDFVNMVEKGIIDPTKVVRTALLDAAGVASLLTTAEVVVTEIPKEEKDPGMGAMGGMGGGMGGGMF
Chain of HSP60/HSP10 (P61604 whole entry, further chain): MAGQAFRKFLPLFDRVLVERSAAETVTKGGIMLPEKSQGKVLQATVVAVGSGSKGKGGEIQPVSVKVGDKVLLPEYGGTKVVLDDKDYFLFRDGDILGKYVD
Method in brief: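 Human HSP60/10 refolding of denatured MDH, run the same way as the GroEL/ES-dMDH assay. A binary complex of chaperonin and denatured MDH is formed, and refolding is started with ATP and HSP10. MDH activity is the read-out. DMSO is the negative control. IC50 values from replicate curves are log-averaged after ROUT outlier screening.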

[7] = Cytotoxicity against human THLE3 cells assessed as reduction in cell viability after 48 hrs by Alamar Blue reporter assay; conditions: 48 h
HEK293 = assay: Cytotoxicity against HEK293 cells assessed as reduction in cell viability after 48 hrs by Alamar Blue reporter assay; conditions: human, hek293, 48 h
[8] = Staphylococcus aureus, ATCC BAA-44

| Structure (SMILES) | IC50 (E. coli GroEL/ES [1]) [µM] | IC50 (E. coli GroEL/ES [2]) [µM] | EC50 (Staphylococcus aureus [3]) [µM] | IC50 [4] [µM] | IC50 [5] [µM] | EC50 (Enterococcus faecium) [µM] | EC50 (Staphylococcus aureus [6]; [8]) [µM] | EC50 (Klebsiella pneumoniae) [µM] | EC50 (Acinetobacter baumannii) [µM] | EC50 (Pseudomonas aeruginosa) [µM] | EC50 (Enterobacter cloacae) [µM] | IC50 (HSP60/HSP10) [µM] | CC50 [7] [µM] | CC50 (HEK293) [µM] | EC50 (Staphylococcus aureus [6]) [µM] |
| --- | --- | --- | --- | --- | --- | --- | --- | --- | --- | --- | --- | --- | --- | --- | --- |
| CC1(C)S[C@@H]2[C@H](NC(=O)[C@H](N)c3ccccc3)C(=O)N2[C@H]1C(=O)O [AMPICILLIN] | > 100 | > 100 | 0.19 | > 100 | > 63 | 6.9 | > 100 | > 100 | > 100 | > 100 | > 100 | > 100 | > 100 | > 100 |  |
| O=C(Nc1cccc(Cl)c1)c1ccccc1O | > 100 | > 100 | 3.1 | > 100 | > 63 | > 100 | 4.2 | > 100 | > 100 | > 100 | > 100 | > 100 | 16 | 37 |  |
| O=C(Nc1ccc(Sc2nc3ccccc3s2)cc1)c1cc(Br)ccc1O | 38 | 30 | 0.12 | > 100 | > 63 | 19 | 0.14 | > 100 | > 100 | > 100 | > 100 | > 100 | 12 | 42 |  |
| O=C(Nc1ccc(Oc2ccc(Cl)cc2)c(Cl)c1)c1cc(I)cc(I)c1O [RAFOXANIDE] | 4.3 | 2.2 | 0.32 | > 100 | 25 | 0.99 |  | > 100 | 31 | > 100 | 40 | 2.8 | 24 | > 100 | 0.34 |
| COc1ccc(Br)cc1C(=O)Nc1ccc(Sc2nc3ccccc3s2)cc1 | > 100 | > 100 | > 100 | > 100 | > 63 | > 100 | > 100 | > 100 | > 100 | > 100 | > 100 | > 100 | > 100 | > 100 |  |
| O=C(Nc1ccc(Sc2nc3ccccc3s2)cc1)c1ccccc1 | > 100 | > 100 | > 100 | > 100 | > 63 | > 100 | > 100 | > 100 | > 100 | > 100 | > 100 | > 100 | > 100 | > 100 |  |
| COc1c(Br)cccc1C(=O)Nc1cccc(Cl)c1 | > 100 | > 100 | > 100 | > 100 | > 63 | > 100 | > 100 | > 100 | > 100 | > 100 | > 100 | > 100 | > 100 | > 100 |  |
| COc1c(Br)cc(Br)cc1C(=O)Nc1cccc(Cl)c1 | > 100 | > 100 | 46 | > 100 | > 63 | > 100 | > 100 | > 100 | > 100 | > 100 | > 100 | > 100 | > 100 | > 100 |  |
| O=C(Nc1ccc(Sc2nc3ccccc3s2)c(Cl)c1)c1ccccc1 | > 100 | > 100 | 43 | > 100 | > 63 | > 100 | > 100 | > 100 | > 100 | > 100 | > 100 | > 100 | 82 | 90 |  |
